According to ChEMBL document CHEMBL1122501, “Potential antiatherosclerotic agents. 2. (Aralkylamino)- and (alkylamino) benzoic acid analogues of cetaben” (1983):

What was measured:
[1] = tested on: Rattus norvegicus; assay: In vivo Sterol lowering activity at dose as 0.01 % of the diet; format: functional
Procedure, shortened: (§1)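 Male CFE or CD-1 Sprague-Dawley rats, 140-150 g; 8 per control group, 4 per test group. Compound mixed into ground chow (w/w) via MeOH-CHCl3 (1:3) solution, solvent evaporated; controls got solvent-treated chow. Fed ad libitum 5 days, food intake monitored, killed fed and bled. Serum sterols and triglycerides by adapted autoanalyzer methods; mean percent of control, Student's t test.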

[2] = tested on: Rattus norvegicus; assay: In vivo Sterol lowering activity at dose as 0.03 % of the diet; format: functional; procedure, shortened: as §1
[3] = tested on: Rattus norvegicus; assay: In vivo sterol lowering activity dosed at 0.10 % of the diet; format: functional; procedure, shortened: as §1
[4] = tested on: Rattus norvegicus; assay: In vivo triglyceride lowering activity dosed at 0.10 % of the diet; format: functional; procedure, shortened: as §1
[5] = tested on: Rattus norvegicus; assay: In vivo triglyceride lowering activity, dosed at 0.03 % of the diet; format: functional; procedure, shortened: as §1
[6] = tested on: Rattus norvegicus; assay: In vivo Triglyceride lowering activity at dose as 0.01 % of the diet; format: functional; procedure, shortened: as §1
[7] = target: T1, Sterol O-acyltransferase 1 (Rattus norvegicus) (UniProt O70536); assay: In vitro inhibitory activity against acyl coenzyme A:cholesterol acyltransferase (ACAT); parameters: concentration or dose not given beside the values; conditions: concentration not given here
T1 sequence (whole entry): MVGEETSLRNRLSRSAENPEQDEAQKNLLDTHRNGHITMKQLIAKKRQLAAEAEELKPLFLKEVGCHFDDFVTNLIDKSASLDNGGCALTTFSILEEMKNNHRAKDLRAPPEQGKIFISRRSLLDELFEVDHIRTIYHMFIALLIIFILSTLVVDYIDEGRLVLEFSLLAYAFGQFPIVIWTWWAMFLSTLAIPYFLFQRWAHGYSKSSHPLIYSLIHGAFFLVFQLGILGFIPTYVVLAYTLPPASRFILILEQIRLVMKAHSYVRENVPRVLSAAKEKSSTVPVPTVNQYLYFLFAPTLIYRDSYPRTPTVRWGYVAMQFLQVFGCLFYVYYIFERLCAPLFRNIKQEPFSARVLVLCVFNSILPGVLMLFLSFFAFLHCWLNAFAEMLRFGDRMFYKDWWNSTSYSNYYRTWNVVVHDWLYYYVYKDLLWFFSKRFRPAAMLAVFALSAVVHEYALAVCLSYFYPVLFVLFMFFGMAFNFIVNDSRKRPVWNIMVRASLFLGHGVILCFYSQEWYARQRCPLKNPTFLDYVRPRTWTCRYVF
Procedure, shortened: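 ACAT enzyme from rat adrenal homogenate in 0.2 M KH2PO4 buffer pH 7.4, 1000g 15 min 5 °C supernatant (microsomal fraction). Supernatant + BSA (50 mg/mL) + compound at final 5.2 μg/mL + buffer preincubated 10 min 37 °C; [14C]oleoyl-CoA (0.4 μCi) added, 30 min 37 °C. Lipids extracted, TLC; cholesteryl ester zone counted. Mean % inhibition vs no-compound control; Student's t test.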

[8] = tested on: Rattus norvegicus; assay: In vivo triglyceride lowering activity, dosed at 0.01 % of the diet.; format: functional; procedure, shortened: as §1
[9] = tested on: Rattus norvegicus; assay: In vivo Sterol lowering activity at dose as 0.10 % of the diet.; format: functional; procedure, shortened: as §1
[10] = tested on: Rattus norvegicus; assay: In vivo Sterol lowering activity at dose as 0.03 % of the diet.; format: functional; procedure, shortened: as §1
[11] = tested on: Rattus norvegicus; assay: In vivo Triglyceride lowering activity at dose as 0.03 % of the diet.; format: functional; procedure, shortened: as §1
[12] = tested on: Rattus norvegicus; assay: In vivo triglyceride lowering activity, dosed at 0.10 % of the diet.; format: functional; procedure, shortened: as §1

Row | Structure (SMILES) | Diet [1] [%] | Diet [2] [%] | serum sterol, percent of control [3] [%] | serum triglycerides, percent of control [4] [%] | serum triglycerides, percent of control [5] [%] | Diet [6] [%] | inhibition [7] [%] | Diet [8] [%] | serum sterol, percent of control [9] [%] | serum sterol level, percent of control [10] [%] | Diet [11] [%] | Diet [12] [%]
1 | CCCCCCCCCC/C=C/CCCNc1ccc(C(=O)[O-])cc1.[Na+] | 86 | 93 | <82 | <63 | 117 | 112 | – | – | – | – | – | –
2 | CCCCCCCCCCCc1nc(CNc2ccc(C(=O)O)cc2)c[nH]1.Cl | 99 | 93 | 100 | <70 | <71 | 79 | 19 | – | – | – | – | –
3 | O=C(O)c1ccc(NCCCCCCc2ccc(Cl)cc2)cc1 | 81 | 78 | – | 43 | 65 | – | 22 | 61 | 82 | – | – | –
4 | O=C(O)c1ccc(NC/C=C/c2ccccc2)cc1 | 86 | 70 | – | 44 | 43 | – | 0 | 85 | 96 | – | – | –
5 | CCCCCCCCCCCCCNc1ccc(C(=O)[O-])cc1.[Na+] | 110 | 90 | <76 | <62 | 70 | <60 | – | – | – | – | – | –
6 | CCOC(=O)c1ccc(NCCCCCCCCCCc2ccccc2)cc1 | 100 | <84 | <89 | <77 | <58 | 77 | < 63 | – | – | – | – | –
7 | CCCCCCCCCCCCCCCCCCNc1ccc(C(=O)[O-])cc1.[Na+] | <84 | 86 | 79 | <52 | <76 | 90 | – | – | – | – | – | –
8 | O=C(O)c1ccc(NCCCc2ccccc2F)cc1 | 87 | – | – | 52 | 55 | 58 | 58 | – | 81 | 85 | – | –
9 | O=C(O)c1ccc(NCCCCCCCCCC/C=C/c2cccs2)cc1 | <84 | <83 | <73 | <41 | <59 | 69 | < 53 | – | – | – | – | –
10 | Cl.O=C(O)c1ccc(NCCCCCCCCCCCn2ccnc2)cc1 | 95 | 99 | 113 | <47 | <48 | 74 | 22 | – | – | – | – | –
11 | CCOC(=O)c1ccc(NCCCCCCCCCCCn2ccnc2)cc1 | 89 | 100 | 89 | <57 | 92 | 78 | < 72 | – | – | – | – | –
12 | O=C(O)c1ccc(NCCCCCCCCc2ccccc2)cc1 | 90 | <78 | 84 | 74 | 56 | <54 | < 35 | – | – | – | – | –
13 | CCCCCCCCc1ccc(CNc2ccc(C(=O)OCC)cc2)s1 | 97 | 90 | 82 | <61 | <59 | 100 | < 32 | – | – | – | – | –
14 | O=C(O)c1ccc(NCCCCCCCCCCCCc2cccs2)cc1 | 85 | <81 | <70 | <42 | <50 | <59 | < 57 | – | – | – | – | –
15 | O=C(CCCCC(=O)c1ccc(Cl)cc1)Nc1ccc(C(=O)O)cc1 | 82 | – | – | 56 | – | – | 40 | 94 | 97 | 94 | 70 | –
16 | CCCCCCCCc1ccc(CCCNc2ccc(C(=O)O)cc2)s1 | 88 | <92 | <78 | <57 | 72 | 76 | < 27 | – | – | – | – | –
17 | O=C(O)c1ccc(NCCCc2cccc(Cl)c2)cc1 | 82 | – | – | 55 | 48 | 64 | 29 | – | 85 | 90 | – | –
18 | CCOC(=O)c1ccc(NC(=O)CCc2ccc(OC)cc2)cc1 | 80 | – | – | – | – | – | 26 | 98 | 98 | 85 | 89 | 105
19 | CCCCCCCCCCCCCCCCCCCNc1ccc(C(=O)[O-])cc1.[Na+] | 93 | 98 | 98 | <70 | 99 | 102 | – | – | – | – | – | –
20 | CCCCCCCCCCCCCCCCNc1ccc(C(=O)[O-])cc1.[Na+] [CETABEN SODIUM] | 90 | <76 | <60 | <41 | <60 | <75 | – | – | – | – | – | –
21 | CCCCCCCCCCCCNc1ccc(C(=O)[O-])cc1.[Na+] | 89 | 92 | 88 | <34 | <56 | <72 | – | – | – | – | – | –
22 | CCCCCCCCCCCCCCCCNc1ccc(C(=O)O)cc1 [CETABEN] | <72 | <71 | <54 | <31 | <45 | <71 | – | – | – | – | – | –
